Source: ChEMBL document CHEMBL1125192, “Analogues of the 5-HT1A serotonin antagonist 1-(2-methoxyphenyl)-4-[4-(2-phthalimido)butyl]piperazine with reduced alpha 1-adrenergic affinity” (J Med Chem, 1991)

What was measured:
[1] = biological target: Serotonin 1a (5-HT1a) receptor/Adrenergic receptor alpha-1 (Rattus norvegicus) (UniProt P15823+P23944+P43140+P19327); assay: Ratio of Ki value for alpha-1 receptor to that of 5-HT1A receptor; type: protein assay
Method in brief: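 Ratio of two radioligand binding Ki values. 5-HT1A binding used 0.1 nM [3H]-8-OH-DPAT with rat hippocampal homogenate (6 mg), and 10 μM 8-OH-DPAT defined nonspecific binding. α1-adrenergic binding used 1.0 nM [3H]WB4101 plus 100 nM 8-OH-DPAT with rat frontal cortex (10 mg), and 1 μM prazosin defined nonspecific binding.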

[2] = biological target: T1, 5-hydroxytryptamine receptor 1A (Rattus norvegicus, UniProt P19327); assay: Binding affinity towards 5-hydroxytryptamine 1A receptor of rat hippocampus using [3H]-8-hydroxy-2-(di-n-propylamine) tetralin (8-OH-DPAT) as a radioligand; type: tissue-based
T1 sequence (P19327 whole entry): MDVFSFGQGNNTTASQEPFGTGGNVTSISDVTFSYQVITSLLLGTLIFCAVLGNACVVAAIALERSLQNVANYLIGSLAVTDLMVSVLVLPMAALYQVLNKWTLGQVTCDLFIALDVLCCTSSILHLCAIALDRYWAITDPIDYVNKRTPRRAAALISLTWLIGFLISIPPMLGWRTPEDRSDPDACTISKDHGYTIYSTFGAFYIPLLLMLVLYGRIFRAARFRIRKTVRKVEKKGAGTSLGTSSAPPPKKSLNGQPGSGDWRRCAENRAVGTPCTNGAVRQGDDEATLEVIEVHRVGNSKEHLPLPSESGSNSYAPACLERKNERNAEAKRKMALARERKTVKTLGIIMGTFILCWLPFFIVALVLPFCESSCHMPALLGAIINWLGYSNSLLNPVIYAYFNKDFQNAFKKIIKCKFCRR

[3] = biological target: T2, Adrenergic receptor alpha-1 (Rattus norvegicus, UniProt P15823+P23944+P43140); assay: Binding affinity towards alpha-1 adrenergic receptor of rat frontal cortex using [3H]- WB- 4101 as a radioligand; type: tissue-based
T2 sequence (P15823 whole entry): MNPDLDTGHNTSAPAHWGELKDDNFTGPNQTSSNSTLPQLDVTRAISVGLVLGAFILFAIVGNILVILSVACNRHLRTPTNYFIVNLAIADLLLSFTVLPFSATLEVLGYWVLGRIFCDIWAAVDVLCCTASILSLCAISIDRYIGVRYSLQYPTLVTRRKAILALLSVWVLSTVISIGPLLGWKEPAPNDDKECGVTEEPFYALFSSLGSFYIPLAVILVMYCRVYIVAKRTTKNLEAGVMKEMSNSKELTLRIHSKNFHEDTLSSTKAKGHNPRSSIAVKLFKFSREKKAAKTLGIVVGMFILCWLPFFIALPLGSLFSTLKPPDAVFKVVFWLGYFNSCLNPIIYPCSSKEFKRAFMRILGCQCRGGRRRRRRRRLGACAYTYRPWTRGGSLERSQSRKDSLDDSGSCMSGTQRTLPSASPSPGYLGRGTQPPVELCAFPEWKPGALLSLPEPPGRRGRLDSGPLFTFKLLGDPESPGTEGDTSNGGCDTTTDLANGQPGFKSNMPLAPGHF
T2 sequence (P23944 whole entry): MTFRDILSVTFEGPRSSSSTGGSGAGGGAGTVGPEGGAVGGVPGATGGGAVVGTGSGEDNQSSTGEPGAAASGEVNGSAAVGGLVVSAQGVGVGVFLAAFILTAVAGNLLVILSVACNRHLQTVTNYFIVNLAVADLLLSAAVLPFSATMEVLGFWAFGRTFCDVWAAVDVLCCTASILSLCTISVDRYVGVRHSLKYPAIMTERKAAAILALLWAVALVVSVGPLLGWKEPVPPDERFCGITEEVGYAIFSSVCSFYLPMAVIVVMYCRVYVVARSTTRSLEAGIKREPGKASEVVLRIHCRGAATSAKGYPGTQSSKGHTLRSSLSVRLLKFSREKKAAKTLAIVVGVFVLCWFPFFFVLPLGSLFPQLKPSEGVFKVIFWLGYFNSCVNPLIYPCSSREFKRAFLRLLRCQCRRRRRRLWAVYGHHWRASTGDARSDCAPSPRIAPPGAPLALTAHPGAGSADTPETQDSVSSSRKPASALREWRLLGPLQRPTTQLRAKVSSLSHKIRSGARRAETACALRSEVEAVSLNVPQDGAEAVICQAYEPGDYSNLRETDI
T2 sequence (P43140 whole entry): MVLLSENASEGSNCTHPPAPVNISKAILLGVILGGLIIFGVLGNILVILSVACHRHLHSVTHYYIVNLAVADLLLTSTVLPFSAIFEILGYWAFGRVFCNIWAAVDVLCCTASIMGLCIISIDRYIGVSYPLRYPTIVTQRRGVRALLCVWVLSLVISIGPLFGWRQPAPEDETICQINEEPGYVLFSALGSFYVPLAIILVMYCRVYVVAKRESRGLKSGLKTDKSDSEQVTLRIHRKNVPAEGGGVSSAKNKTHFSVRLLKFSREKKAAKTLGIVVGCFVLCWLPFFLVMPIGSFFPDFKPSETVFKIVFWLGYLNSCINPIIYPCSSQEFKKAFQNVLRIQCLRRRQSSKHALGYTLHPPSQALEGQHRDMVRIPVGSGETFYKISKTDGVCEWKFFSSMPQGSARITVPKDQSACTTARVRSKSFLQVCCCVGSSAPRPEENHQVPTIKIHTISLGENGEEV

D(2) dopamine receptor = D(2) dopamine receptor (Bos taurus, UniProt P20288); assay: Binding affinity towards D2-dopaminergic receptor using [3H]NMSP as radioligand
D(2) dopamine receptor, sequence (P20288 whole entry): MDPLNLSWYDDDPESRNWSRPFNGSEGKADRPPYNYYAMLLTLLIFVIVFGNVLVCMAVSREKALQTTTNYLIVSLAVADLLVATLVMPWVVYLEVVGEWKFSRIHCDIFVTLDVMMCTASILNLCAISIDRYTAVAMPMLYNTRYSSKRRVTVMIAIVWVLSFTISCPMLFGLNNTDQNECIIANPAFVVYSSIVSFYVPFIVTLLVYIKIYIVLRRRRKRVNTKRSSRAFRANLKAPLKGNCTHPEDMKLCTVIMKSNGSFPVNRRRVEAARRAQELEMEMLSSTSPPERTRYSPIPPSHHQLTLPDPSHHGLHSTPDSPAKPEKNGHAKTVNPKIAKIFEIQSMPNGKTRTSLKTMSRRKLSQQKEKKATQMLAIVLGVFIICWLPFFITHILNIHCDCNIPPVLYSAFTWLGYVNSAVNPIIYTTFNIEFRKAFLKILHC
Method in brief: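 Calf caudate (2 mg) with 1 nM [3H]NMSP in 140 mM NaCl; nonspecific binding defined by 10 μM sulpiride.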

[4] = biological target: T3, 5-hydroxytryptamine receptor 2C (Rattus norvegicus, UniProt P08909); assay: Binding affinity towards 5-hydroxytryptamine 1C receptor using [3H]mesulergine as radioligand
T3 sequence (P08909 whole entry): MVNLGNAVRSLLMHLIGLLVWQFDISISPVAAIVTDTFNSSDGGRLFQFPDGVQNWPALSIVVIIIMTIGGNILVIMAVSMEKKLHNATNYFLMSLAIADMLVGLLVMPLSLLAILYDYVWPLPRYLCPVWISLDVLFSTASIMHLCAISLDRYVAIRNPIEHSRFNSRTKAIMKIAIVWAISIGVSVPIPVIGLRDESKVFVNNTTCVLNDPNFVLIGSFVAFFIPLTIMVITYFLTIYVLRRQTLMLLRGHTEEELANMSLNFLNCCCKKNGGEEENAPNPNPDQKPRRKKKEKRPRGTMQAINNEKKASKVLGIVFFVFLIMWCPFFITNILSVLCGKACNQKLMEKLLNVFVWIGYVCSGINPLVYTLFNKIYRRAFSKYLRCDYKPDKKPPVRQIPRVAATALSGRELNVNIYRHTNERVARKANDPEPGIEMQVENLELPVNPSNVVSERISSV
Method in brief: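 Homogenized rat frontal cortex (10 mg) with 1.0 nM [3H]mesulergine plus 10 nM spiperone; 10 μM 5-HT defined nonspecific binding.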

Adrenergic receptor beta = Adrenergic receptor beta (Rattus norvegicus, UniProt P18090+P10608+P26255); assay: Binding affinity towards beta adrenergic receptor using [3H]DHA as radioligand; type: protein assay
Method in brief: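 Homogenized rat frontal cortex (5 mg) labelled with 1 nM [3H]DHA; 1 μM propranolol for nonspecific binding.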

[5] = biological target: 5-hydroxytryptamine receptor 1B (Rattus norvegicus, UniProt P28564); assay: Binding affinity towards 5-hydroxytryptamine 1B receptor using [3H]5-HT as radioligand
5-hydroxytryptamine receptor 1B, sequence (P28564 whole entry): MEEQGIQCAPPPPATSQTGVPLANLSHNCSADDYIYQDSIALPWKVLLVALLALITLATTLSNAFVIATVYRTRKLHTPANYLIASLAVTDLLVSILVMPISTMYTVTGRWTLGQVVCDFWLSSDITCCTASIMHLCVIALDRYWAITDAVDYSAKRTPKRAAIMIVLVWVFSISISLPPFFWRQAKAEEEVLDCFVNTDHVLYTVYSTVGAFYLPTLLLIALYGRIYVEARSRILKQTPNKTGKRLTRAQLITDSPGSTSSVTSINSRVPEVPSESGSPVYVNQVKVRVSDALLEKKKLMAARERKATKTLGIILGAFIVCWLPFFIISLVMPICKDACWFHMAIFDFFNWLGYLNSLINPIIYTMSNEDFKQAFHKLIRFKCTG

D(1A) dopamine receptor = D(1A) dopamine receptor (Rattus norvegicus, UniProt P18901); assay: Binding affinity towards Dopamine receptor D1 using [3H]SCH-23390 as radioligand
D(1A) dopamine receptor, sequence (P18901 whole entry): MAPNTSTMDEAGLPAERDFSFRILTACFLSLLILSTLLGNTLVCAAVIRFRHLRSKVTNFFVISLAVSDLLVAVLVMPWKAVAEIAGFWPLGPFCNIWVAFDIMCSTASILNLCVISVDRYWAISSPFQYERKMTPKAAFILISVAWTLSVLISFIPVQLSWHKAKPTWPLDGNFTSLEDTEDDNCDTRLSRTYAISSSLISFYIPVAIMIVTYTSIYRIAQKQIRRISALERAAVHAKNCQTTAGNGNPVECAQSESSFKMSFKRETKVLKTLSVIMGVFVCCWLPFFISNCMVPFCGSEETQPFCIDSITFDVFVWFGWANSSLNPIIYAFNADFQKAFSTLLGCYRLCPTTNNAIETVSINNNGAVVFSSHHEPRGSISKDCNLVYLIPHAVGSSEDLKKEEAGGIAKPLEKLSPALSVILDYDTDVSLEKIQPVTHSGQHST
Method in brief: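 Homogenized rat striatum (2 mg), 1 nM [3H]SCH-23390 with 20 nM ketanserin added; 1 μM SCH-23390 defined nonspecific binding.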

[6] = biological target: Serotonin 2 (5-HT2) receptor (Rattus norvegicus, UniProt P30994+P08909+P14842); assay: Binding affinity towards 5-hydroxytryptamine 2 receptor using [3H]DOB as; type: protein assay
Method in brief: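 [3H]DOB at 0.4 nM on 15 mg homogenized rat frontal cortex; nonspecific binding set with 1 μM cinanserin.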

Row | Selectivity [1] | Ki [2] | Ki [3] | SMILES | also measured
1 | 0.7 | 22 nM | 15 nM | COc1ccc(OC)c(N2CCN(CCCCN3C(=O)c4ccccc4C3=O)CC2)c1 | 
2 | 7 |  | 84 nM | COc1ccccc1N1CCN(CCCCNC(=O)CCCc2ccccc2)CC1 | 
3 | 3 | 5.4 nM | 17 nM | COc1ccccc1N1CCN(CCCCNC(=O)c2ccc(O)cc2)CC1 | 
4 | 4 | 6.3 nM | 23 nM | COc1ccccc1N1CCN(CCCCNC(=O)c2ccc(N)cc2)CC1 | 
5 | 74 | 1 nM | 74 nM | COc1ccccc1N1CCN(CCCCNC(=O)C(C)(C)C)CC1 | 
6 |  | 213 nM | 10000 nM | CC(=O)Nc1ccc(N2CCN(CCCCN3C(=O)c4ccccc4C3=O)CC2)cc1 | 
7 | 6 | 4 nM | 25 nM | O=C1c2ccccc2C(=O)N1CCCCN1CCN(c2ccccc2[N+](=O)[O-])CC1 | 
8 | 4 | 4 nM | 15 nM | COc1ccccc1N1CCN(CCCCNC(=O)c2ccc(I)cc2)CC1 | 

Continued, molecule first:

Row | SMILES | Selectivity [1] | Ki [2] | Ki [3] | also measured
9 | COc1ccccc1N1CCN(CCCCNC(=O)C23C[C@H]4C[C@@H](C2)C[C@@H](C3)C4)CC1 |  | 0.4 nM | 64 nM | Ki (D(2) dopamine receptor): 2.7 nM; Ki [4]: 225 nM; Ki (Adrenergic receptor beta): 1020 nM; Ki [5]: 890 nM; Ki (D(1A) dopamine receptor): > 1000 nM; Ki [6]: 34 nM
10 | O=C1c2ccccc2C(=O)N1CCCCN1CCN(c2ccc([N+](=O)[O-])cc2)CC1 | 0.4 | 1000 nM | 378 nM | 
11 | CCCCC(=O)NCCCCN1CCN(c2ccccc2OC)CC1 | 11 | 7.5 nM | 84 nM | 
12 | COc1ccccc1N1CCN(CCCCNC(=O)c2ccc([N+](=O)[O-])cc2)CC1 | 3 | 4.4 nM | 14 nM | 
13 | COc1ccccc1N1CCN(CCCCNC(=O)c2ccc(Cl)cc2)CC1 | 6 | 3.6 nM | 23 nM | 
14 | O=C(NCCCCN1CCN(c2cccc3ccccc23)CC1)C12C[C@H]3C[C@@H](C1)C[C@@H](C2)C3 | 156 | 0.7 nM | 109 nM | 
15 | COc1ccccc1N1CCN(CCCCNC(=O)c2ccc(Cl)c(Cl)c2)CC1 | 11 | 2 nM | 21 nM | 
16 | O=C1c2ccccc2C(=O)N1CCCCN1CCN(c2cccc3ccccc23)CC1 | 22 |  | 22 nM | 
